The test system of test [1] is THP-1. The experiment in a line: Antiinflammatory activity in human THP1 cells assessed as inhibition of TNFalpha secretion at 1 uM treated 1 hr before LPS challenge measured after 24 hrs by ELISA. Type of test: functional, cell-based. The essentials: (§1)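 THP-1 monocytes (RPMI 1640, 10% FBS, 37 °C, 5% CO2) differentiated to macrophages with PMA; pretreated 1 h with test agent at 1 μM in DMSO (0.1% final); LPS (E. coli 0111:B4) 1 μg/mL added, medium collected after 24 h and stored at −80 °C; secreted cytokine quantified by ELISA; vehicle and non-LPS controls; three independent experiments, mean ± SE.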

Test [2] addresses Transcription factor p65 (Homo sapiens) (UniProt Q04206). The experiment in a line: Inhibition of NFkappaB p65 nuclear translocation in LPS-induced human THP1 cells at 1 uM treated 1 hr before LPS challenge measured after 3 hrs using propidium iodide staining by fluorescence microscopic analysis. Type of test: cell-based. The conditions noted are these: THP-1. The method in brief: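 PMA-differentiated THP-1 macrophages in serum-free RPMI (5 × 10^5 cells/mL) pretreated 1 h at 1 μM, then LPS 1 μg/mL final for 3 h; acetone-fixed, BSA-blocked, rabbit anti-p65 overnight at 4 °C, FITC anti-rabbit IgG 1 h, nuclei counterstained with propidium iodide 0.5 μg/mL; p65/nuclear colocalization viewed by fluorescence microscopy; three independent experiments.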

The subject of test [3] is THP-1. The experiment in a line: Cytotoxicity against human THP1 cells after 24 hrs by WST1 assay. Type of test: cell-based. The conditions noted are these: THP-1, 24 h. The essentials: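 THP-1 monocyte suspension (5 × 10^5 cells/mL) exposed to compounds in DMSO, 30 down to 0.37 μM, DMSO 0.1% final; 24 h at 37 °C, 5% CO2; viability by WST-1 reagent; IC50 calculated from viability curves; triplicate, arithmetic mean ± SE.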
Background: Tetrazolium assays rely on reduction of a dye to a coloured formazan, in cell work by metabolically active cells.

Test [4] has as its system THP-1. Description: Antiinflammatory activity in human THP1 cells assessed as inhibition of IL-1beta secretion at 1 uM treated 1 hr before LPS challenge measured after 24 hrs by ELISA. The format is functional, cell-based. The method in brief: as §1
(In general: An ELISA detects its analyte on a solid surface through an enzyme-linked reagent.)

The next test deals with A2780. Description: Cytotoxicity against human A2780 cells. The format is cell-based.
The test system of test [5] is THP-1. Description: Ratio of prednisone to compound for antiinflammatory activity in human THP1 cells assessed as inhibition of TNFalpha secretion at 1 uM treated 1 hr before LPS challenge measured after 24 hrs by ELISA. The format is functional.

For eleven molecules, inhibition, IC50 and Ratio results are on record in ChEMBL document CHEMBL3286347, “Evaluation of anti-inflammatory activity of prenylated substances isolated from Morus alba and Morus nigra” (J Nat Prod, 2014).

The source made the active and inactive calls. No cut-off for these calls is given here. Some results are limits rather than exact numbers.

What is called IC50 is the concentration that gives 50% inhibition. A high value points to weaker potency.

Chain of Transcription factor p65 (Homo sapiens) (Q04206 whole entry): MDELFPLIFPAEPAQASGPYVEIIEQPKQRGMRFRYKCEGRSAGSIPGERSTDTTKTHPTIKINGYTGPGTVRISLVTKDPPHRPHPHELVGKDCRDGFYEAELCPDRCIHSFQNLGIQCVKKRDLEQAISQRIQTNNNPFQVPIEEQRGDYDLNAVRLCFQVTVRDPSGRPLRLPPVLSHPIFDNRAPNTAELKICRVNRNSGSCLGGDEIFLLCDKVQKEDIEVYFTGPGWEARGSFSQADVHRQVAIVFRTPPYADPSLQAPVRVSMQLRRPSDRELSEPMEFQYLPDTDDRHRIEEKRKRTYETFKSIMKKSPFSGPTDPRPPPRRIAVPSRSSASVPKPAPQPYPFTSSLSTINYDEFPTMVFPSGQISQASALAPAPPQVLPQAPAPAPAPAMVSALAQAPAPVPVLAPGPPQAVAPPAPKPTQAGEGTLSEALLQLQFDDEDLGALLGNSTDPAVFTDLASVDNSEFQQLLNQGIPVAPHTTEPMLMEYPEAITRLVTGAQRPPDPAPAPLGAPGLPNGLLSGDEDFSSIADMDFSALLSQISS

Regarding `CC1(C)C=Cc2c(O)ccc([C@@H]3CC(=O)c4c(O)cc(O)cc4O3)c2O1`, the inhibition entry (in the test on THP-1 [1]; in test [2]; in the test with THP-1 [4]) was “Active” in each case. The molecule also came in with a 50% inhibitory concentration (IC50) in the test with THP-1 [3] of over 10 µM.
As for `CC1=C[C@@H]2c3c(O)cc(C=O)cc3OC3(c4ccc(O)c5c4OC(C)(C)C=C5)Oc4cc(O)ccc4[C@@H](C1)[C@H]23` (some centres undefined), the IC50 with THP-1 [3] was found to be 4.7 µM.
Same read-out and setting: the figure for `CC(C)=CCc1c(O)ccc(C(=O)[C@@H]2[C@@H](c3ccc(O)cc3O)CC(C)=C[C@H]2c2c(O)cc3c(c2O)C(=O)[C@@H]2Oc4cc(O)ccc4[C@]2(CC=C(C)C)O3)c1O` is 4 µM.
In the test on A2780, `CC(C)=CCc1c(O)ccc([C@@]23Oc4cc(O)ccc4[C@@H]4CC(C)=C[C@@H](c5c(O)cc(-c6cc7ccc(O)cc7o6)cc5O2)[C@H]43)c1O` gave a 50% inhibitory concentration (IC50) of 1.2 µM.
As for `CC(C)=CCc1c(-c2ccc(O)cc2O)oc2cc3c(c(O)c2c1=O)C=CC(C)(C)O3` [CUDRAFLAVONE B], the inhibition entry (in the test with THP-1 [1]; in test [2]) was “Active” in each case. The molecule further registered an IC50 in the test on THP-1 [3] of over 10 µM. For the same molecule, in the test with THP-1 [4], the inhibition result was “inactive”.
For the molecule `CC(C)=CCc1c(-c2ccc(O)cc2O)oc2c(CC=C(C)C)c(O)cc(O)c2c1=O` [KUWANON C], the inhibition result in the test with THP-1 [1] and in the test on THP-1 [4] was “Active” each time. Further, inhibition with THP-1 [3] was half-maximal at 1.7 µM (IC50).
In the case of `CC(C)=CCC/C(C)=C/Cc1cc(C2CC(=O)c3c(O)cc(O)cc3O2)c(O)cc1O` (centres undefined) [KUWANON E], the inhibition result in the test on THP-1 [1] and in the test on THP-1 [4] was “Active” in each case. Moreover, the IC50 in the test on THP-1 [3] was 4 µM.
Molecule `CC(C)=CCc1c(O)cc(-c2cc3ccc(O)cc3o2)cc1O` [MORACIN C] displayed an IC50 in the test on THP-1 [3] of 3.2 µM. In the test with THP-1 [4], the inhibition result was “inactive”.
With `CC(C)(O)CCc1c(-c2ccc(O)cc2O)oc2c3c(cc(O)c2c1=O)OC(C)(C)C=C3` [MORUSINOL], the inhibition entry (in the test with THP-1 [1]; in test [2]; in the test with THP-1 [4]) was “Active” each time. In addition, the Ratio with THP-1 [5] is 2. In the test with THP-1 [3], this molecule came in with an IC50 of 4.3 µM.
As to `C[C@@]12C=C(c3c(O)cc(-c4cc5ccc(O)cc5o4)cc3O)C[C@@H](C1)c1ccc(O)cc1O2` [MULBERROFURAN H], the inhibition entry in test [2] is “Active”. Half-maximal inhibition in the test with THP-1 [3] (IC50) was put at 3.2 µM. Further, the inhibition result with THP-1 [4] is “inactive”.
`COc1c(O)cc2oc(-c3cc(O)cc(O)c3)cc2c1C/C=C(\C)CCC=C(C)C` [MULBERROFURAN Y]: in the test with THP-1 [3], the 50% inhibitory concentration (IC50) came out at 4.8 µM. Besides, the inhibition result with THP-1 [4] was “Active”.
